Bioassay records from PubChem.
PREPL inh: PREPL enzyme inhibitors, primary screen, biochemical, fluorescence polarization; recombinant PREPL, fluorescence polarization activity-based probe; hit rate 0.68% among 320,000; inhibition, % at 5.96 µM; AID 2751, 2010; Prolyl endopeptidase-like (Homo sapiens), Q4J6C6; in the data active = inhibition above about 43%;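 note: 0% = enzyme with DMSO and 100% = wells lacking enzyme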
PP1 inh: PP1-alpha phosphatase inhibitors, primary screen, counter-screen for PP5 inhibitor project, biochemical, fluorescence, OMFP substrate, single point; Serine/threonine-protein phosphatase PP1-alpha catalytic subunit (Homo sapiens), P62136; AID 2235, 2010; inhibition, % at 6.7 µM; hit rate 0.9% among 320,000; purified PP1alpha;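 active = inhibition above the mean inhibition of all tested compounds plus 3 SD, computed separately for each screening campaign, cut at about 15% in these data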
Target sequence (P62136 whole entry, looked up): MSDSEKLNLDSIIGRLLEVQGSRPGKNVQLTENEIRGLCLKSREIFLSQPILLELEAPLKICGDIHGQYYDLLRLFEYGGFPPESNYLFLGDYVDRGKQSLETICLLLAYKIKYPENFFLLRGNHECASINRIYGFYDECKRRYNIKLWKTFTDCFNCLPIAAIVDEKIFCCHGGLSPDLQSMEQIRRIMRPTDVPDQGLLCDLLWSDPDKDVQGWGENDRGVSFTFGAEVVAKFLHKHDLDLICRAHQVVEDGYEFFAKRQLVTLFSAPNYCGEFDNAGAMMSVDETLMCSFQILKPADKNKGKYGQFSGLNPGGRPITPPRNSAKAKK
UBC13 polyUb: UBC13 polyubiquitin chain formation inhibitors, primary screen, biochemical, TR-FRET, uHTS. Ubiquitin-conjugating enzyme E2 N (Homo sapiens), P61088. inhibition, % at 20 µM. hit rate 0.47% among 330,000; in the data active = inhibition above about 45%, passing the limit was not always enough
UCH37 DUB inh: inhibitors of human UCH37 deubiquitinase, primary screen, biochemical, Ub-AMC cleavage, fluorescence; inhibition, % (test concentration not listed); Ubiquitin carboxyl-terminal hydrolase isozyme L5 (Homo sapiens), Q9Y5K5; purified proteasome/UCH37; hit rate 0.33% among 330,000;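 active = mean inhibition over replicate wells above about 20%, limit read from the data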;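 note: 0% = compound-free wells with enzyme and 100% = wells lacking proteasome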
Target sequence (Q9Y5K5 whole entry, looked up): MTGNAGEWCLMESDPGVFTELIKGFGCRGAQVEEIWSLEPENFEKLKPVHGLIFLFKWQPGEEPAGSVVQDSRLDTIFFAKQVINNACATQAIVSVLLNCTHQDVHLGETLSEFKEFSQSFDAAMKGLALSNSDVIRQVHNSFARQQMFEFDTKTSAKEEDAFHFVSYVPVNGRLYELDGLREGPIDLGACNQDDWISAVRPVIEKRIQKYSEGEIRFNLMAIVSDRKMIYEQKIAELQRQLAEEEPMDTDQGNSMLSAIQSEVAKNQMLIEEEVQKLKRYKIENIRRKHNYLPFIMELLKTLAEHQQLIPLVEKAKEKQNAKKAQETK
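Material: human UCH37 enzyme supplied as purified proteasome complex. Measure: % inhibition of Ub-AMC cleavage fluorescence. Medium: pH 7.4 Tris-HCl (50 mM) with ovalbumin, ATP-MgCl2, DTT. Times: 30 min preincubation with enzyme, 25 min cleavage at room temperature. Detection: AMC fluorescence intensity at 355/460 nm.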
CTSL1 counter: Fasciola hepatica cathepsin L1 inhibitors, primary screen, counter-screen for PFM18AAP inhibitor project, biochemical, QFRET, fluorogenic peptide substrate; recombinant F. hepatica cathepsin L1, Z-Leu-Arg-MCA fluorescence; inhibition, % at 5.96 µM; hit rate 0.49% among 300,000; AID 1906, 2009;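 active = inhibition above the mean of all tested compounds plus 3 SD, set per screening campaign, cut at about 17% in these data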;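 note: 0% = plate median of test compound wells and 100% = 1 µM Z-Phe-Ala-diazomethylketone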
PP5 inh: PP5 phosphatase inhibitors, primary screen, biochemical, fluorescence | hit rate 0.18% among 320,000 | purified PP5c, OMFP substrate fluorescence | inhibition, % at 6.7 µM | Serine/threonine-protein phosphatase 5 (Homo sapiens), P53041 | AID 1987, 2009;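 active = inhibition above the campaign's mean inhibition across all tested compounds plus 3 SD, cut at about 9.5% in these data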;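 note: 0% = DMSO only and 100% = 100 µM cantharidin control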
* hit, by the source's call; x = no result shown. Most compounds without a hit are left out; they make up all but 2.3% or so of the library.

SMILES	PREPL inh	PP1 inh	UBC13 polyUb	UCH37 DUB inh	CTSL1 counter	PP5 inh
Cn1c(=O)n(C)c2cc(NC(=O)CCl)ccc21	4.7	0.8	-4.9	6.1	23.9*	3.4
Cc1ccc(C(=O)ON=CC2=C(Cl)c3ccccc3CC2)cc1	x	x	x	5.4	x	x
NC(=S)N/N=C/c1c[nH]c2ccc(OCc3ccccc3)cc12	24.0	3.9	0.3	x	54.5*	4.1
COc1cc(C=NNC(=O)c2sc(N)nc2C)cc(OC)c1OC	x	x	x	8.7	x	x
COc1cccc(/C=N/NC(N)=S)c1OCc1cccc(Cl)c1	-48.7	4.5	10.9	x	17.1*	1.4
CCC(=O)NC(c1cccs1)c1cc([N+](=O)[O-])c2cccnc2c1O (stereo not given)	3.4	12.4	-59.7	20.4*	0.1	2.9
C#CCOCCOCCOCCNc1nc(N2CCN(C(=O)[C@H](CCCN=C(N)N)n3cc(C(N)[C@@H](C)CC)nn3)CC2)nc(N2CCN(C(=O)[C@H](CCC(=O)O)n3cc([C@@H](N)CCCCN)nn3)CC2)n1 (stereo not given in full)	-3.2	x	34.3	33.3*	x	x
Cc1ccc(-c2[nH]nc3c2C(c2ccsc2)C(C#N)=C(N)O3)cc1 (stereo not given)	-4.6	-2.0	5.8	3.8	-1.2	2.9
CCN(CC)C(=O)c1sc(NC(=O)c2c(OC)cccc2OC)c(C#N)c1C	17.2	1.2	-1.5	28.8*	-0.3	1.0
Cc1ccc2c(c1)-c1c(cnn1CC(=O)N(CCC#N)c1ccccc1)CO2	1.6	-1.0	1.9	1.6	47.0*	0.1
COc1cccc(/C=N/Nc2nc(Nc3ccc([N+](=O)[O-])cc3)nc(N3CCCC3)n2)c1O	29.3	15.5*	-18.0	x	3.9	5.5
CN(CC(=O)NCCc1ccc(S(N)(=O)=O)cc1)c1ccccc1	2.2	-2.7	3.1	-0.5	1.0	-0.3
COc1ccc(OC)c(N2Cc3cc(C)c(C)cc3C2)c1	4.4	16.8*	-32.8	2.0	-3.9	2.1
O=C(NCCCCc1ccccc1)C12CN(Cc3ccccc3)CC1C(c1ccc([N+](=O)[O-])cc1)=NO2 (stereo not given)	16.5	7.4	-8.0	-0.2	-5.6	3.6
CC(C)c1ccc(N2C(=O)C(Cl)=C(N3CCOCC3)C2=O)cc1	-2.5	2.5	0.8	-21.0	2.9	3.0
O=C(NCc1ccncc1)C(=NO)c1ccccc1	x	x	x	0.4	x	x
COc1cc(OC)nc(N=CN(C)C)n1	x	x	x	0.6	x	x
C#CCOCCOCCOCCNc1nc(N2CCN(C(=O)[C@H]([C@@H](C)CC)n3cc([C@@H](N)CC(C)C)nn3)CC2)nc(N2CCN(C(=O)[C@H](CCCCN)n3cc([C@@H](N)CC(C)C)nn3)CC2)n1	13.2	1.2	54.9*	-0.2	9.9	0.6
C#CCn1cc(C=NNC(=O)COc2cccc3cccnc23)c2ccccc21	x	x	x	2.0	x	x
O=C(C[n+]1ccccc1)NN=Cc1cccc(Cl)c1Cl	x	x	x	7.8	x	x
C#CCOCCOCCOCCNc1nc(N2CCN(C(=O)C([C@@H](C)CC)n3cc(C(N)COC(=O)C(F)(F)F)nn3)CC2)nc(N2CCN(C(=O)[C@H](CCCCN)n3cc(C(N)[C@H](C)CC)nn3)CC2)n1 (stereo not given in full)	16.0	17.3*	113.9*	-0.9	31.5*	2.2
Cc1ccsc1C=NNC(=O)Cc1cccn1C	x	x	x	4.6	x	x
CC(=NNS(=O)(=O)c1ccc([N+](=O)[O-])cc1)c1ccc(NC(=O)c2ccco2)cc1	x	x	x	6.6	x	x
Cc1ccc(C(=O)C2=C(O)C(=O)N(Cc3cccnc3)C2c2cccc(Oc3ccccc3)c2)o1 (stereo not given)	4.0	44.8*	-69.2	x	-0.8	-0.6
O=C1CC(=O)N(Cc2ccco2)C(=S)N1	11.0	-2.8	15.5	5.7	-4.5	2.2
SMILES	PREPL inh	PP1 inh	UBC13 polyUb	UCH37 DUB inh	CTSL1 counter	PP5 inh
COc1ccc2nc(C)cc(NN=Cc3ccc(F)cc3)c2c1	x	x	x	-4.7	x	x
CCOC(=O)C1CCCN(S(=O)(=O)c2ccc(Br)s2)C1 (stereo not given)	8.8	-0.7	3.7	1.3	16.6*	4.4
O=C(N/C(=C/C=C/c1ccccc1)C(=O)N1CCCCC1)c1ccc([N+](=O)[O-])cc1	-7.3	-3.1	0.4	3.2	17.8*	-1.8
CC(=NNc1ccc([N+](=O)[O-])cc1)c1ccc(-n2nncc2C)cc1	x	x	x	-0.4	x	x
O=C(NC(=S)Nc1ccccc1N1CCCC1)c1ccco1	15.8	0.9	-15.1	x	21.4*	-0.6
O=C(O)c1nc(-c2ccccc2)n(-c2ccccc2)n1	4.3	6.6	0.0	1.3	-3.6	-1.0
O=C(NCCN1CCOCC1)/C(=C\c1ccccc1Cl)NC(=O)c1ccccc1	11.6	-0.3	-8.1	4.1	18.8*	1.4
COc1ccc(NS(=O)(=O)c2cccc(C(=O)NN=Cc3c(F)c(F)c(F)c(F)c3F)c2)cc1	x	x	x	-1.5	x	x
CC(C)N1CCC2(CC1)C(C#N)=C(N)NC(S)=C2C#N	49.2*	-4.5	1.2	x	7.0	1.6
O=C(O)c1cc(Cl)c2ccccc2c1O	-1.5	0.0	-7.0	-104.7	2.3	-0.4
CC(C)OCC(O)CN1CCN(CCN2C(=O)c3cccc4cccc(c34)C2=O)CC1 (stereo not given)	4.6	0.6	-10.7	-9.4	-3.0	3.4
O=C1C(Cl)=C(N2CCC(C(=O)O)CC2)C(=O)c2ccccc21	16.5	-2.2	-59.2	78.5*	7.0	2.7
CCOC(=O)Nc1cccc(OCC(=O)Nc2ccccc2OCC)c1	-8.4	-0.9	18.0	1.9	29.7*	0.4
CCOc1ccc(CN2CCN(c3cc(C)nc4c5c(C)cc(C)nc5nn34)CC2)cc1	x	x	x	-284.4	x	x
COc1ccc(C=Nn2cnnc2SCCO)cc1OC	x	x	x	-4.9	x	x
CN(C)CCCNC(=O)CCc1nc2ccccc2c(=O)[nH]1	2.1	-2.5	-12.9	20.5*	3.0	0.3
CN(/C=C/C(=C/C=[N+](C)c1ccccc1)OCCCS(=O)(=O)[O-])c1ccccc1	0.8	1.1	-39.9	21.1*	0.1	4.0
Oc1ccc(N=Nc2ccc3c(c2)OCCO3)c2ncccc12	4.5	15.7*	-141.3	1.0	-1.8	2.9
O=C(NN=Cc1cccc([N+](=O)[O-])c1)C1CC1c1ccccc1 (stereo not given)	x	x	x	4.0	x	x
CC(=NNC(=O)c1c(Cl)c(C)nn1C)c1ccc(NC(=O)C2CCC2)cc1	x	x	x	-35.0	x	x
O=C(CCl)Nc1ccccc1Sc1ccc(Cl)cc1	-4.5	4.1	2.4	3.6	20.8*	1.8
